Assays:
D(1B) dopamine receptor = D(1B) dopamine receptor (Homo sapiens, UniProt P21918); assay: Binding affinity at dopamine D5 receptor
[1] = molecular target: 5-hydroxytryptamine receptor 2A (Homo sapiens, UniProt P28223); assay: Binding affinity at 5HT2A receptor
[2] = Tmax in Sprague-Dawley rat plasma at 10 mg/kg, po; type: ADME, organism-based; parameters: dose 10 mg/kg, route oral
Procedure, shortened: (§1)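 Single oral dose of 10 mg/kg to two male Sprague-Dawley rats. Blood drawn at several time points. Plasma levels of individual animals, generally within ±25% of the mean, were used to calculate PK parameters.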

[3] = AUC in Sprague-Dawley rat plasma at 10 mg/kg, po; type: ADME, organism-based; parameters: dose 10 mg/kg, route oral; procedure, shortened: as §1
[4] = Cmax in Sprague-Dawley rat plasma at 10 mg/kg, po; type: ADME, organism-based; parameters: dose 10 mg/kg, route oral; procedure, shortened: as §1
D(1A) dopamine receptor [5] = molecular target: T1, D(1A) dopamine receptor (Homo sapiens, UniProt P21728); assay: Displacement of [3H]SCH 23390 from human dopamine D1 receptor expressed in CHO cells; type: cell-based
T1 sequence (P21728 whole entry): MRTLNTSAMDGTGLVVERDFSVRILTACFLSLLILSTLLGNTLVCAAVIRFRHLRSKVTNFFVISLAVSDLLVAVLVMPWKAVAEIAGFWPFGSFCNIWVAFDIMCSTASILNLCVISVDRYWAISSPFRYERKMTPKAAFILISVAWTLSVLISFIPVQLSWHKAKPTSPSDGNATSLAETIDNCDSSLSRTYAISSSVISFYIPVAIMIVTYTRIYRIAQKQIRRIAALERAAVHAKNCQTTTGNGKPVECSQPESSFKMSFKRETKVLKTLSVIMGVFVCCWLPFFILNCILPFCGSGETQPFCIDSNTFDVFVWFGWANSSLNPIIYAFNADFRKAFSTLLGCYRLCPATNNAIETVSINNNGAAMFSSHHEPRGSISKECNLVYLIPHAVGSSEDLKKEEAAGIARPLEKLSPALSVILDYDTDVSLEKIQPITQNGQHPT

D(1A) dopamine receptor [6] = molecular target: T1, D(1A) dopamine receptor; assay: Activity at dopamine D1 receptor by cAMP assay; type: functional; settings: for Activity: filed as antagonist
D(2) dopamine receptor [7] = molecular target: T2, D(2) dopamine receptor (Homo sapiens, UniProt P14416); assay: Binding affinity at dopamine D2 receptor
T2 sequence (P14416 whole entry): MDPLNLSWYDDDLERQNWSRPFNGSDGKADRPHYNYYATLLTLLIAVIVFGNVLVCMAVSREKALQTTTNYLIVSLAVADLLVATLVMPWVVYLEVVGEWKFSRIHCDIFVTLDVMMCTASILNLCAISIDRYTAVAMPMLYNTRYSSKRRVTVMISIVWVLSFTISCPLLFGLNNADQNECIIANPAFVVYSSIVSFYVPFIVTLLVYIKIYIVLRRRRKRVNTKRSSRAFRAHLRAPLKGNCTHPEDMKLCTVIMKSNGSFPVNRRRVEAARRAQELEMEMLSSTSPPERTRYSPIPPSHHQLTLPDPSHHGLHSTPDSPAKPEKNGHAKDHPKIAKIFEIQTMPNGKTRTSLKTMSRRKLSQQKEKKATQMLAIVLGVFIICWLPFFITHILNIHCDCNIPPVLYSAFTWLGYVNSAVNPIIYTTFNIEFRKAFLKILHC
Procedure, shortened: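 Membranes from cells stably expressing D2 receptor (4-7 pmol/mg protein; Ltk- cells in one passage, CHO in another), made by hypotonic lysis and 48,000g spin and stored at -80 °C. Incubated with 0.5 nM [3H]methylspiperone for 1 h at room temperature. Nonspecific binding set by 10 µM (-)-sulpiride. Rapid filtration, then scintillation counting. One-site competition fit; Ki is the mean of separate determinations.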

D(2) dopamine receptor [8] = molecular target: T2, D(2) dopamine receptor; assay: Displacement of [3H]methylspiperone from human dopamine D2 receptor expressed in CHO cells; type: cell-based
[9] = molecular target: T3, Alpha-2A adrenergic receptor (Homo sapiens, UniProt P08913); assay: Binding affinity at adrenergic alpha2A receptor
T3 sequence (P08913 whole entry): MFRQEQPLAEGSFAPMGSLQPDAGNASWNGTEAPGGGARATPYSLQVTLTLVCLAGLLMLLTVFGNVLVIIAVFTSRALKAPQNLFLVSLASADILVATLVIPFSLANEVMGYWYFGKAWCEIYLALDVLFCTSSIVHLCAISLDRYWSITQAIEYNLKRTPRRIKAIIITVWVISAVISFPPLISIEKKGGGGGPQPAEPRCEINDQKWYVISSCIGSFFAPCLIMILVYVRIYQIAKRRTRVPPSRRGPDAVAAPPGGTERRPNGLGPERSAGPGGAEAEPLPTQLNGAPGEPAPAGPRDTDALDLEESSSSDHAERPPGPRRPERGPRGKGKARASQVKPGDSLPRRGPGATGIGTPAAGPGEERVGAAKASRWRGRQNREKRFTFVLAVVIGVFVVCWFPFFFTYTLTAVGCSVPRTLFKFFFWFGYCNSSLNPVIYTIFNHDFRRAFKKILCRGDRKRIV

D(4) dopamine receptor = molecular target: T4, D(4) dopamine receptor (Homo sapiens, UniProt P21917); assay: Binding affinity at dopamine D4 receptor
T4 sequence (P21917 whole entry): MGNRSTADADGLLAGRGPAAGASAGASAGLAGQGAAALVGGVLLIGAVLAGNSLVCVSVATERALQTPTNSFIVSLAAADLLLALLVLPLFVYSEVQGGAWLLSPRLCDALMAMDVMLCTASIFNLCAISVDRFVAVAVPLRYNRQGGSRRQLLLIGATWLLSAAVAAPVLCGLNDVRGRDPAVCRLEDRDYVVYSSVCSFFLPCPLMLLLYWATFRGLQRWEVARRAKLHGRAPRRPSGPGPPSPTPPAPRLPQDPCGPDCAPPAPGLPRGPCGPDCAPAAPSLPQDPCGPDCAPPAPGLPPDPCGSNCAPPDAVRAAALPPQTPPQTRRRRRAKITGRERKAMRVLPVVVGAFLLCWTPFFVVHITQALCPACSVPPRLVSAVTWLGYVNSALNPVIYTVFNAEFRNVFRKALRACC

Chain of D(1B) dopamine receptor (P21918 whole entry): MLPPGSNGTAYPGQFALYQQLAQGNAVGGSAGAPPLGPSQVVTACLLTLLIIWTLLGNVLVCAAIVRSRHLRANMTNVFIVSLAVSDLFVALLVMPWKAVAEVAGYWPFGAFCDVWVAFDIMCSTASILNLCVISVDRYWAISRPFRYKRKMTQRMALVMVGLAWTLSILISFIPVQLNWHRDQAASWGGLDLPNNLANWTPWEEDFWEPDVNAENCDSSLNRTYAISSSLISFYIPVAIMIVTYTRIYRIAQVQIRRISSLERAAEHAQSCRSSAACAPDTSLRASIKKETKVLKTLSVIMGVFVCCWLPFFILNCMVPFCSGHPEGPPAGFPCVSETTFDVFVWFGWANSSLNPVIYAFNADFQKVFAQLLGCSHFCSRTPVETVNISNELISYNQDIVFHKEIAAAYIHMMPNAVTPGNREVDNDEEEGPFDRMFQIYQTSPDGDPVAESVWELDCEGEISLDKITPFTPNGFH
Chain of 5-hydroxytryptamine receptor 2A (P28223 whole entry): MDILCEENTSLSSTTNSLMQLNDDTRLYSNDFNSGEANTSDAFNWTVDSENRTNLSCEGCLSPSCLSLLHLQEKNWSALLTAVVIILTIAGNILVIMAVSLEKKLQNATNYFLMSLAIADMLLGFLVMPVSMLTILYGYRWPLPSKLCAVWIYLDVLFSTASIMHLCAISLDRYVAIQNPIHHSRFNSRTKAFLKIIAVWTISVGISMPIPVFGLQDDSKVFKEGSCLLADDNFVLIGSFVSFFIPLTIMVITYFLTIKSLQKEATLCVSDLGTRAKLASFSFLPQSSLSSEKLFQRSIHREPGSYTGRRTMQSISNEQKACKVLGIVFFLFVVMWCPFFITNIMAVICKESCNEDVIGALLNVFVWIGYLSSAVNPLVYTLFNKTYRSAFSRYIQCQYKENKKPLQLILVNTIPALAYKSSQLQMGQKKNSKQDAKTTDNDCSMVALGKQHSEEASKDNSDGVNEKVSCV

For `CN1CCN(C2=Nc3cc(Cl)ccc3N(NC(=O)c3ccccc3Cl)c3ccccc32)CC1`, the Ki (D(1B) dopamine receptor) was 73 nM, the Ki [1] was 1 nM and the Tmax [2] was 1 h. It also gave an AUC [3] of 2660 ng·h/mL, a Cmax [4] of 821 ng/mL and a Ki (D(1A) dopamine receptor [5]) of 4 nM. The Kb (D(1A) dopamine receptor [6]) was 2.8 nM, the Activity (D(1A) dopamine receptor [6]) was “Antagonist” and the Ki (D(2) dopamine receptor [7]) was 181 nM. It also gave a Ki (D(2) dopamine receptor [8]) of 181 nM, a Ki [9] of 455 nM and a Ki (D(4) dopamine receptor) of 870 nM.
`CN1CCN(C2=Nc3cc(Cl)ccc3N(NC(=O)c3cccc4ccccc34)c3ccccc32)CC1` gave a Ki (D(1B) dopamine receptor) of 105 nM, a Ki [1] of 1 nM and a Tmax [2] of 1 h. It also gave an AUC [3] of 12900 ng·h/mL, a Cmax [4] of 3570 ng/mL and a Ki (D(1A) dopamine receptor [5]) of 3.8 nM. For the same compound, the Kb (D(1A) dopamine receptor [6]) was 2 nM, the Activity (D(1A) dopamine receptor [6]) was “Antagonist” and the Ki (D(2) dopamine receptor [7]) was 458 nM. It also gave a Ki (D(2) dopamine receptor [8]) of 458 nM, a Ki [9] of 882 nM and a Ki (D(4) dopamine receptor) of 977 nM.

From ChEMBL document CHEMBL1146871, “Hydrazides of clozapine: a new class of D1 dopamine receptor subtype selective antagonists” (Bioorg Med Chem Lett, 2006)
